Values after ≈ are worked out from the molar mass of the structure shown. Values joined by “and” are separate entries in the source; they are usually repeats but may differ in a detail not shown here. Identical values can stand only once.

The first data set relates to Human alphaherpesvirus 2. The data set is described as follows: Concentration required to inhibit HSV type 2 strain MS induced cytopathogenic affects by 50%; 6.4-30.
Conditions: not given
The class given is functional. Summed up:
(§1)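 Inhibition of cytopathogenic effect caused by HSV-1 strain 377 or HSV-2 strain MS, replicating in secondary rabbit kidney cell cultures or in Vero cells. MIC₅₀ is the concentration giving 50% inhibition of virus-induced CPE. Ranges are pooled from several tests in either host cell type.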
In general terms: Cytopathic effects are the visible damage that an infection or toxin causes in cultured cells.
`Nc1ncnc2c1ncn2[C@@H]1O[C@H](CO)[C@@H](O)[C@@H]1O` [VIDARABINE] registered an MIC50 of 6.4 µg/mL (≈ 23.9 µM).

Another data set deals with Human alphaherpesvirus 1. The data set can be described thus: Concentration required to inhibit HSV type 1 strain 377 induced cytopathogenic affects by 50%.
Conditions: not given
The class given is functional. In short, it runs like this: as §1
Consider `Nc1nc(N)c2ncn(C3CC(O)C(CO)C3)c2n1` (centres undefined), for which the MIC50 amounted to 0.3 µg/mL (≈ 1.14 µM).

`Nc1nc(Cl)c2nnn(C3CC(O)C(CO)C3)c2n1` (centres undefined) registered an MIC50 of 1.6 µg/mL (≈ 5.62 µM).

Still in this data set, the particulars now being: Human alphaherpesvirus 1; read-out: MIC50.
With `Nc1nc(N)c2ncn(C3CC(O)C(CO)C3)c2n1` (centres undefined), the MIC50 is 0.6 µg/mL (≈ 2.27 µM).

Regarding `Nc1nc(Cl)c2nnn(C3CC(O)C(CO)C3)c2n1` (centres undefined), the MIC50 is less than 1 µg/mL.

The subject of another data set is Mus musculus. The data set can be described thus: Antineoplastic activity of compound in mice inoculated with 10e 5 L1210 leukemia cells was measured as T/C after ip administration of 25 […]. It counts as functional.
Conditions: not given
In short, it runs like this: (§2)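 L1210 leukemia, 10⁵ cells inoculated intraperitoneally into mice on day 0, following NCI protocols. Compound given intraperitoneally as a solution or suspension once daily on days 1-9. T/C % compares lifespan of treated mice with untreated leukemic control mice.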
What is called T/C is the ratio of treated to control. The compound `Nc1nc(Cl)c2nnn(C3CC(O)C(CO)C3)c2n1` (centres undefined) gave a T/C of 118%.

Test system in another data set: not listed separately
The data set can be described thus: Compound was evaluated for cytotoxicity to KB cells (derived from human epidermoid carcinoma). The class given is cell-based. The note with it: read-out: ED50 (the source's name). Summed up:
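KB cells grown in culture and tested under the National Cancer Institute cytotoxicity protocol. The value is reported as ED50 in mcg/mL.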
For the compound `Nc1nc(N)c2ncn(C3CC(O)C(CO)C3)c2n1` (centres undefined), the CC50 was greater than 100 µg/mL.

With `Nc1nc(Cl)c2nnn(C3CC(O)C(CO)C3)c2n1` (centres undefined), the CC50 was found to be 10 µg/mL (≈ 35.1 µM).

Another data set has as its system Human alphaherpesvirus 1. The data set can be described thus: In vitro antiviral activity in secondary cultures of rabbit kidney cells against HSV type 1 strain 377. It counts as functional.
Conditions: not given
In short, it runs like this: (§3)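 Scored as a virus rating (VR) from inhibition of CPE caused by HSV-1 strain 377 or HSV-2 strain MS in secondary rabbit kidney cultures or Vero cells. VR ≥1.0 means definite activity, 0.5-0.9 marginal to moderate, and <0.5 usually none. Ranges are pooled from several tests.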
`Nc1nc(N)c2ncn(C3CC(O)C(CO)C3)c2n1` (centres undefined): the Virus rating is listed as 4.7.

In another data set the test system is Mus musculus. The data set is described as follows: Antineoplastic activity of compound in mice inoculated with 10e 5 L1210 leukemia cells was measured as T/C after ip administration of 50 mg/kg. It counts as functional. To be noted: route intraperitoneal. In short, it runs like this: as §2
In the case of `Nc1nc(N)c2ncn(C3CC(O)C(CO)C3)c2n1` (centres undefined), the T/C was found to be 104%.

The test system of another data set is L1210. The data set can be described thus: Antineoplastic activity of compound in mice inoculated with 10e 5 L1210 leukemia cells was measured as weight change after ip administration of 200 mg/kg. The class given is functional, Mus musculus. To be noted: route intraperitoneal. Summed up: (§4)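 Mice received 10⁵ L1210 leukemia cells ip on day 0, then compound ip as a solution or suspension q.d. days 1-9, following NCI protocols. Weight-change difference is the mean weight change of treated mice minus that of untreated leukemic controls, both measured on day 5.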
`Nc1nc(N)c2ncn(C3CC(O)C(CO)C3)c2n1` (centres undefined): the Weight change was -5.5 g.

For a further data set, the system named is L1210. The data set can be described thus: Antineoplastic activity of compound in mice inoculated with 10e 5 L1210 leukemia cells was measured as weight change after ip administration of 200 […]. The class given is functional, Mus musculus.
Conditions: not given
Summed up: as §4
As to `Nc1nc(Cl)c2nnn(C3CC(O)C(CO)C3)c2n1` (centres undefined), the Weight change is given as -4.4 g.

The next data set has as its system Mus musculus. The data set can be described thus: Antineoplastic activity of compound in mice inoculated with 10e 5 L1210 leukemia cells was measured as T/C after ip administration of 100 […]. The class given is functional.
Conditions: not given
Summed up: as §2
In turn, `Nc1nc(Cl)c2nnn(C3CC(O)C(CO)C3)c2n1` (centres undefined) displayed a T/C of 100%.

A further data set relates to Human alphaherpesvirus 1. The data set can be described thus: Concentration required to inhibit HSV type 1 strain 377 induced cytopathogenic affects by 50%; 6.4-9.8. It counts as functional.
Conditions: not given
Summed up:
as §1
Consider `Nc1ncnc2c1ncn2[C@@H]1O[C@H](CO)[C@@H](O)[C@@H]1O` [VIDARABINE], for which the MIC50 was found to be 6.4 µg/mL (≈ 23.9 µM).

The subject of another data set is Human alphaherpesvirus 1. The data set can be described thus: In vitro antiviral activity in secondary cultures of rabbit kidney cells against HSV type 1 strain 377; 2.5-3.1. The class given is functional.
Conditions: not given
In short, it runs like this: as §3
Turning to `Nc1ncnc2c1ncn2[C@@H]1O[C@H](CO)[C@@H](O)[C@@H]1O` [VIDARABINE], the Virus rating is listed as 2.5.

The subject of a further data set is L1210. The data set can be described thus: Antineoplastic activity of compound in mice inoculated with 10e 5 L1210 leukemia cells was measured as weight change after ip administration of 25 […]. The class given is functional, Mus musculus.
Conditions: not given
In short, it runs like this: as §4
In turn, `Nc1nc(Cl)c2nnn(C3CC(O)C(CO)C3)c2n1` (centres undefined) returned a Weight change of -1 g.

In a further data set the test system is Mus musculus. The data set can be described thus: Antineoplastic activity of compound in mice inoculated with 10e 5 L1210 leukemia cells was measured as T/C after ip administration of 200 mg/kg. The note with it: route intraperitoneal. It counts as functional. Summed up:
as §2
Compound `Nc1nc(N)c2ncn(C3CC(O)C(CO)C3)c2n1` (centres undefined) showed a T/C of 79%.

The next data set deals with Mus musculus. The data set can be described thus: Antineoplastic activity of compound in mice inoculated with 10e 5 L1210 leukemia cells was measured as T/C after ip administration of 50 […]. The class given is functional.
Conditions: not given
Summed up: as §2
`Nc1nc(Cl)c2nnn(C3CC(O)C(CO)C3)c2n1` (centres undefined) showed a T/C of 105%.

In another data set the test system is Human alphaherpesvirus 2. The data set can be described thus: Concentration required to inhibit HSV type 2 strain MS induced cytopathogenic affects by 50%. The class given is functional.
Conditions: not given
Summed up:
as §1
In the case of `Nc1nc(N)c2ncn(C3CC(O)C(CO)C3)c2n1` (centres undefined), the MIC50 amounted to 2.4 µg/mL (≈ 9.08 µM).

Compound `Nc1nc(Cl)c2nnn(C3CC(O)C(CO)C3)c2n1` (centres undefined) displayed an MIC50 of 23 µg/mL (≈ 80.8 µM).

Another data set relates to Human alphaherpesvirus 1. The data set can be described thus: In vitro antiviral activity in secondary cultures of rabbit kidney cells infected with HSV type 1 strain 377. The class given is functional.
Conditions: not given
In short, it runs like this: as §3
Compound `Nc1nc(N)c2ncn(C3CC(O)C(CO)C3)c2n1` (centres undefined) yielded a Virus rating of 4.5.

Turning to `Nc1nc(Cl)c2nnn(C3CC(O)C(CO)C3)c2n1` (centres undefined), the Virus rating was 5 and 4.5.

A further data set deals with Human alphaherpesvirus 2. The data set is described as follows: In vitro antiviral activity in secondary cultures of rabbit kidney cells infected with HSV type 2 strain MS. It counts as functional.
Conditions: not given
In short, it runs like this: as §3
Regarding `Nc1nc(N)c2ncn(C3CC(O)C(CO)C3)c2n1` (centres undefined), the Virus rating is on record as 2.9.

Take `Nc1nc(Cl)c2nnn(C3CC(O)C(CO)C3)c2n1` (centres undefined): the Virus rating was 1.9.

The next data set concerns L1210. The data set can be described thus: Antineoplastic activity of compound in mice inoculated with 10e 5 L1210 leukemia cells was measured as weight change after ip administration of 100 […]. The class given is functional, Mus musculus.
Conditions: not given
In short, it runs like this: as §4
`Nc1nc(Cl)c2nnn(C3CC(O)C(CO)C3)c2n1` (centres undefined) displayed a Weight change of -3.4 g.

Another data set deals with Mus musculus. The data set can be described thus: Antineoplastic activity of compound in mice inoculated with 10e 5 L1210 leukemia cells was measured as T/C after ip administration of 200 […].
Conditions: not given
It counts as functional. In short, it runs like this:
as §2
For the compound `Nc1nc(Cl)c2nnn(C3CC(O)C(CO)C3)c2n1` (centres undefined), the T/C was 78%.

The test system of another data set is Human alphaherpesvirus 2. The data set is described as follows: In vitro antiviral activity in secondary cultures of rabbit kidney cells against HSV type 2 strain MS; 1.6-2.3. The class given is functional.
Conditions: not given
In short, it runs like this: as §3
`Nc1ncnc2c1ncn2[C@@H]1O[C@H](CO)[C@@H](O)[C@@H]1O` [VIDARABINE]: the Virus rating came to 1.6.

The test system of the next data set is L1210. The data set is described as follows: Antineoplastic activity of compound in mice inoculated with 10e 5 L1210 leukemia cells was measured as weight change after ip administration of 50 […]. The class given is functional, Mus musculus.
Conditions: not given
Summed up:
as §4
Take `Nc1nc(Cl)c2nnn(C3CC(O)C(CO)C3)c2n1` (centres undefined): the Weight change is -1.5 g.

The next data set concerns L1210. The data set can be described thus: Antineoplastic activity of compound in mice inoculated with 10e 5 L1210 leukemia cells was measured as weight change after ip administration of 50 mg/kg. It counts as functional, Mus musculus. To be noted: route intraperitoneal. Summed up:
as §4
`Nc1nc(N)c2ncn(C3CC(O)C(CO)C3)c2n1` (centres undefined): the Weight change was -2.8 g.
